Reference: ChEMBL document CHEMBL4219238, “Design, synthesis, molecular modelling and in vitro cytotoxicity analysis of novel carbamate derivatives as inhibitors of Monoacylglycerol lipase” (Bioorg Med Chem, 2018)
Active and inactive are the calls of the source. The calls are words filed in the database; no cut-off is given here.

Columns and labels:
[1] = system: MCF7; experiment: Induction of apoptosis in human MCF7 cells assessed as live cells at 10 uM after 48 hrs by Annexin V-FITC/propidium iodide staining based flow cytometry (reference value: 82.58%); format: functional
How it was run: (§1)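 HEK293T (DMEM with 10% FBS) or MCF7 (DMEM/Ham's F-12 1:1, 10% FBS) cells treated 48 h with 10 μM compound or DMSO. Staining with Alexa Fluor 488 annexin V plus 5 μg/ml PI in HEPES/NaCl/CaCl2 binding buffer; 10,000 cells per sample read by flow cytometry; n = 3, mean ± S.E.M.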

[2] = system: B16-F10; experiment: Induction of apoptosis in mouse B16F10 cells assessed as necrotic cells at 10 uM after 48 hrs by Annexin V-FITC/propidium iodide staining based flow cytometry (reference value: 2.62%); format: functional
[3] = system: MCF7; experiment: Induction of apoptosis in human MCF7 cells assessed as early apoptotic cells at 10 uM after 48 hrs by Annexin V-FITC/propidium iodide staining based flow cytometry (reference value: 3.16%); format: functional; how it was run: as §1
[4] = target: T1, Monoglyceride lipase (Homo sapiens, UniProt Q99685); experiment: Inhibition of recombinant human MAGL using 7-HRA as substrate preincubated for 60 mins followed by substrate addition by fluorescence assay; conditions: read-out: IC50
T1 sequence (Q99685 whole entry): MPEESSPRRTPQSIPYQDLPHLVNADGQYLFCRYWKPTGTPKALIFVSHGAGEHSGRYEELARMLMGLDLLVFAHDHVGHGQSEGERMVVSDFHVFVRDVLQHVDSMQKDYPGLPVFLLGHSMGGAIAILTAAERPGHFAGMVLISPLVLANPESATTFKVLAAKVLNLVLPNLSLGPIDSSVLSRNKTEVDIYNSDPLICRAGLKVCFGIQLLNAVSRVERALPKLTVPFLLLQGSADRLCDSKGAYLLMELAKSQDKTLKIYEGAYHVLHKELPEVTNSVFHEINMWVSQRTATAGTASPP

[5] = target: T2, Fatty-acid amide hydrolase 1 (Homo sapiens) (UniProt O00519); experiment: Inhibition of human FAAH at 10 uM using AAMCA as substrate preincubated for 1 hr followed by substrate addition measured after 30 mins by fluorescence assay relative to control
T2 sequence (whole entry): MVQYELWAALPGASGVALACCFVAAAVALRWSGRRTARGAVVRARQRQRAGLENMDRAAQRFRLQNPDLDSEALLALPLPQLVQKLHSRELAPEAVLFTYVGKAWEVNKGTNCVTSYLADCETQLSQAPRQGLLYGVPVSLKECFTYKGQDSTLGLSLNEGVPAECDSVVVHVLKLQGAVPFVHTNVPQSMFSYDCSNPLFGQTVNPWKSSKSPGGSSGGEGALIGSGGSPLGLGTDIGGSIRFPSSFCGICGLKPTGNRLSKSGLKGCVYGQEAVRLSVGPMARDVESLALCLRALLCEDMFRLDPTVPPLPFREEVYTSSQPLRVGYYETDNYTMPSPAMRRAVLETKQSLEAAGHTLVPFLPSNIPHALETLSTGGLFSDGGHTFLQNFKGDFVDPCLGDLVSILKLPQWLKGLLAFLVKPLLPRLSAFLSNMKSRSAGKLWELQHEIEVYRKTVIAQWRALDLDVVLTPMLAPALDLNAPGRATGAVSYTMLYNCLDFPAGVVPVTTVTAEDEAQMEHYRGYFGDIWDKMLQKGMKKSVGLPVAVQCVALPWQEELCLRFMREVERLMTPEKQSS
How it was run: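 Recombinant human FAAH (C-terminal His-tagged, Sf21), 1 U/well, in 50 mM Tris-HCl, 1 mM EDTA, pH 9, preincubated 1 h at room temperature with 10 μM compound (final). AAMCA added to 20 μM final; fluorescence (ex 360/em 460 nm) read every 3 min for 30 min. Rate by linear regression, no-enzyme background subtracted, normalised to no-inhibitor control.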

[6] = system: HEK-293T; experiment: Induction of apoptosis in HEK293T cells assessed as early apoptotic cells at 10 uM after 48 hrs by Annexin V-FITC/propidium iodide staining based flow cytometry (reference value: 7.41%); format: cell-based; conditions: human; how it was run: as §1
[7] = system: B16-F10; experiment: Induction of apoptosis in mouse B16F10 cells assessed as live cells at 75 nM after 48 hrs by Annexin V-FITC/propidium iodide staining based flow cytometry (reference value: 79.55%); format: functional
[8] = system: B16-F10; experiment: Antiproliferative activity against mouse B16F10 cells at 10 uM after 48 hrs by Cyto Tracker red dye based flow cytometry; format: functional, cell-based
How it was run: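 B16-F10 cells (Iscove's medium, 10% heat-inactivated FBS, 37 °C, 5% CO2) exposed to compound or DMSO for 48 h, stained with CytoTrack Red 628/643 and analysed by flow cytometry. Proliferation index (average number of cells that an initial cell became) expressed as fold change over DMSO control; n = 3; one-way ANOVA with Tukey post-test.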

[9] = system: B16-F10; experiment: Induction of apoptosis in mouse B16F10 cells assessed as apoptotic cells after 48 hrs by Annexin V-FITC/propidium iodide staining based flow cytometry
[10] = system: MCF7; experiment: Induction of apoptosis in human MCF7 cells assessed as necrotic cells at 10 uM after 48 hrs by Annexin V-FITC/propidium iodide staining based flow cytometry (reference value: 5.42%); format: functional; how it was run: as §1
[11] = system: B16-F10; experiment: Induction of apoptosis in mouse B16F10 cells assessed as necrotic cells at 35 nM after 48 hrs by Annexin V-FITC/propidium iodide staining based flow cytometry (reference value: 5.48%); format: functional
[12] = system: B16-F10; experiment: Induction of apoptosis in mouse B16F10 cells assessed as necrotic cells at 75 nM after 48 hrs by Annexin V-FITC/propidium iodide staining based flow cytometry (reference value: 5.48%); format: functional
[13] = system: B16-F10; experiment: Induction of apoptosis in mouse B16F10 cells assessed as live cells at 35 nM after 48 hrs by Annexin V-FITC/propidium iodide staining based flow cytometry (reference value: 79.55%); format: functional
[14] = target: T3, Monoglyceride lipase (Mus musculus) (UniProt O35678); experiment: Inhibition of MAGL in mouse B16-F10 intact cells at 10 uM using 7-HRA as substrate preincubated for 6 hrs followed by substrate addition by fluorescence assay; format: cell-based
T3 sequence (whole entry): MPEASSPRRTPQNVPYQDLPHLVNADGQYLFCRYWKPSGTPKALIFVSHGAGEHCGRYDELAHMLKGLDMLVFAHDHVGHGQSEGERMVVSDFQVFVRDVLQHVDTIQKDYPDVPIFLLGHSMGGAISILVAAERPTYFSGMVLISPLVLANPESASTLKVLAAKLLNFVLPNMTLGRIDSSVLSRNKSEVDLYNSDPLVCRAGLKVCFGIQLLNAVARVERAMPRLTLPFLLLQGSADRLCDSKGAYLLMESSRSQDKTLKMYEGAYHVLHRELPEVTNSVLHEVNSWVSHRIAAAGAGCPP
How it was run: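 Intact B16-F10 cells cultured 6 h with compound or DMSO, homogenised 30 min at 4 °C in lysis buffer and spun 1,500 × g 5 min. 1 μg lysate assayed with 10 μM 7-HRA (ex 571/em 588 nm); 5-min values reported; mean ± SEM, n = 3.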

[15] = system: MCF7; experiment: Induction of apoptosis in human MCF7 cells at 10 uM after 48 hrs by Annexin V-FITC/propidium iodide staining based flow cytometry; format: functional, cell-based; how it was run: as §1

For `O=C(Nc1cccc(-c2ccc(C(F)(F)F)cc2)c1)OCc1ccco1`, which Activity [1] is on record?
The Activity was 60.27%.

And the Activity [2]?
The Activity was 14.25%.

And the Activity [3]?
Its Activity is 8.77%.

What about the IC50 [4] of the same molecule?
The IC50 was 6.7 µM.

And the inhibition [5]?
The inhibition was 10%.

What about the Activity [6] of the same molecule?
Its Activity is 8.13%.

What about the Activity [7] of the same molecule?
Its Activity is 62.84%.

And the Activity [8]?
Its Activity is “Active”.

And the Activity [9]?
The Activity was “Dose-dependent effect”.

And the Activity [10]?
The Activity was 5.33%.

What about the Activity [11] of the same molecule?
The Activity was 2.62%.

And the Activity [12]?
Its Activity is 4.33%.

And the Activity [13]?
Its Activity is 66.12%.

And the inhibition [14]?
Its inhibition is “Active”.

What about the Activity [15] of the same molecule?
Its Activity is “Active”.
